In brackets after ≈: the same amount, converted by molar mass. Activity calls are given as the source filed them. The rule behind the calls is not given here.
Assays:
Aspergillus flavus [1] = experiment: Antifungal activity against Aspergillus flavus ATCC 11495 after 24 hrs by microdilution technique; assay type: functional
Aspergillus flavus [2] = experiment: Antifungal activity against Aspergillus flavus ATCC 11495 at 10 mg/disc after 48 hrs by disc-diffusion method; assay type: functional
Procedure, shortened: (§1)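 Disc diffusion per Bauer method under NCCLS conditions on nutrient agar/Mueller-Hinton agar. Compound dissolved in sterile DMSO at 10 mg/mL, filtered 0.2 µm, stored frozen at -15 °C; 10 mg/disc in DMSO applied. DMSO control. Inhibition zone diameter measured in mm after 48 h incubation at 28 °C.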

Candida albicans [3] = experiment: Antifungal activity against Candida albicans ATCC 26555 after 24 hrs by microdilution technique; assay type: functional
Procedure, shortened: (§2)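 MIC by agar microdilution on Mueller-Hinton agar per NCCLS 1997. Bacteria subcultured overnight at 37 °C on MHA, Candida on SDA at 35 °C for 24-48 h, each passaged at least twice. Incubated 37 °C in humid chamber, read after 24 h.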

Candida albicans [4] = experiment: Antifungal activity against Candida albicans ATCC 26555 at 10 mg/disc after 48 hrs by disc-diffusion method; assay type: functional; procedure, shortened: as §1
Escherichia coli [5] = experiment: Antibacterial activity against Escherichia coli ATCC 11775 after 24 hrs by microdilution technique; assay type: functional; procedure, shortened: as §2
Escherichia coli [6] = experiment: Antibacterial activity against Escherichia coli ATCC 11775 at 10 mg/disc after 48 hrs by disc-diffusion method; assay type: functional, DSM 30083 = JCM 1649; procedure, shortened: as §1
Bacillus cereus [7] = experiment: Antibacterial activity against Bacillus cereus ATCC 14579 after 24 hrs by microdilution technique; assay type: functional; procedure, shortened: as §2
Bacillus cereus [8] = experiment: Antibacterial activity against Bacillus cereus ATCC 14579 at 10 mg/disc after 48 hrs by disc-diffusion method; assay type: functional; procedure, shortened: as §1
Staphylococcus aureus [9] = experiment: Antibacterial activity against Staphylococcus aureus ATCC 12600 after 24 hrs by microdilution technique; assay type: functional; procedure, shortened: as §2
Staphylococcus aureus [10] = experiment: Antibacterial activity against Staphylococcus aureus ATCC 12600 at 10 mg/disc after 48 hrs by disc-diffusion method; assay type: functional; procedure, shortened: as §1

Structure (SMILES)	MIC (Aspergillus flavus [1]; ATCC 11495, 24 h) [µg/mL]	diameter of the inhibition zone (DIZ) (Aspergillus flavus [2])	MIC (Candida albicans [3]; ATCC 26555, 24 h) [µg/mL]	diameter of the inhibition zone (DIZ) (Candida albicans [4])	MIC (Escherichia coli [5]; DSM 30083 = JCM 1649, 24 h) [µg/mL]	diameter of the inhibition zone (DIZ) (Escherichia coli [6]) [mm]	MIC (Bacillus cereus [7]; ATCC 14579, 24 h) [µg/mL]	diameter of the inhibition zone (DIZ) (Bacillus cereus [8])	MIC (Staphylococcus aureus [9]; ATCC 12600, 24 h) [µg/mL]	diameter of the inhibition zone (DIZ) (Staphylococcus aureus [10])	MIC (Aspergillus flavus [1])	MIC (Candida albicans [3])	MIC (Escherichia coli [5]; DSM 30083 = JCM 1649)	diameter of the inhibition zone (DIZ) (Escherichia coli [6]; DSM 30083 = JCM 1649)	MIC (Bacillus cereus [7])	MIC (Staphylococcus aureus [9])
COc1ccc(/C=N/Nc2nc(=S)[nH]c(-c3cc(OC)c(OC)c(OC)c3)c2C#N)cc1	32 (≈ 70.9 µM)	15 mm	32 (≈ 70.9 µM)	15 mm	32 (≈ 70.9 µM)	12	32 (≈ 70.9 µM)	15 mm	32 (≈ 70.9 µM)	17 mm	–	–	–	–	–	–
COc1cc(-c2[nH]c(=S)n3cnnc3c2C#N)cc(OC)c1OC	16 (≈ 46.6 µM)	18 mm	16 (≈ 46.6 µM)	17 mm	16 (≈ 46.6 µM)	13	16 (≈ 46.6 µM)	18 mm	16 (≈ 46.6 µM)	21 mm	–	–	–	–	–	–
COc1cc(-c2[nH]c(=S)n3ncnc3c2C#N)cc(OC)c1OC	256 (≈ 746 µM)	7 mm	128 (≈ 373 µM)	8 mm	128 (≈ 373 µM)	6	128 (≈ 373 µM)	5 mm	128 (≈ 373 µM)	7 mm	–	–	–	–	–	–
N#Cc1c(-c2ccc(Br)cc2)[nH]c(=S)n2cnnc12	16 (≈ 48.2 µM)	17 mm	16 (≈ 48.2 µM)	16 mm	16 (≈ 48.2 µM)	12	16 (≈ 48.2 µM)	17 mm	16 (≈ 48.2 µM)	21 mm	–	–	–	–	–	–
N#Cc1c(-c2ccc(F)cc2)[nH]c(=S)n2ncnc12	256 (≈ 944 µM)	7 mm	128 (≈ 472 µM)	8 mm	128 (≈ 472 µM)	8	128 (≈ 472 µM)	6 mm	128 (≈ 472 µM)	7 mm	–	–	–	–	–	–
Cc1nc2c(C#N)c(-c3ccc(Br)cc3)[nH]c(=S)n2n1	256 (≈ 739 µM)	7 mm	128 (≈ 370 µM)	8 mm	128 (≈ 370 µM)	6	128 (≈ 370 µM)	6 mm	128 (≈ 370 µM)	7 mm	–	–	–	–	–	–
N#Cc1c(N/N=C/c2ccc(F)cc2)nc(=S)[nH]c1-c1ccc(F)cc1	32 (≈ 87.1 µM)	14 mm	32 (≈ 87.1 µM)	15 mm	32 (≈ 87.1 µM)	12	32 (≈ 87.1 µM)	16 mm	32 (≈ 87.1 µM)	19 mm	–	–	–	–	–	–
Cc1nnc2c(C#N)c(-c3ccc(Br)cc3)[nH]c(=S)n12	–	inactive	–	inactive	–	–	–	inactive	–	inactive	inactive	inactive	inactive	inactive	inactive	inactive
N#Cc1c(-c2ccc(Br)cc2)[nH]c(=S)n2nnnc12	–	inactive	–	inactive	32 (≈ 96 µM)	12	32 (≈ 96 µM)	13 mm	16 (≈ 48 µM)	14 mm	inactive	inactive	–	–	–	–
N#Cc1c(-c2ccc(F)cc2)[nH]c(=S)n2cnnc12	16 (≈ 59 µM)	19 mm	16 (≈ 59 µM)	18 mm	16 (≈ 59 µM)	14	16 (≈ 59 µM)	19 mm	16 (≈ 59 µM)	22 mm	–	–	–	–	–	–
COc1cc(-c2[nH]c(=S)nc(-n3nc(C)cc3C)c2C#N)cc(OC)c1OC	–	inactive	–	inactive	32 (≈ 80.5 µM)	12	32 (≈ 80.5 µM)	11 mm	32 (≈ 80.5 µM)	11 mm	inactive	inactive	–	–	–	–

From ChEMBL document CHEMBL2434844, “Synthesis, antimicrobial, antioxidant activities of novel 6-aryl-5-cyano thiouracil derivatives” (Eur J Med Chem, 2013)
